According to ChEMBL document CHEMBL3734701, “Synthesis and antibacterial activity of 4″-O-(trans-β-arylacrylamido)carbamoyl azithromycin analogs” (2015):
In brackets after ≈: the same amount, converted by molar mass.

Columns and labels:
Assay type in all cases: functional
[1] = test system: Staphylococcus aureus; assay: Antibacterial activity against methicillin-susceptible Staphylococcus aureus ATCC 29213 by broth microdilution method
Outline: (§1)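 MICs measured in vitro by broth microdilution following NCCL recommendations, against a Gram-positive panel of sensitive and resistant strains. Azithromycin and clarithromycin were tested alongside as references.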

[2] = test system: Streptococcus pyogenes; assay: Antibacterial activity against clinically isolated erythromycin-susceptible Streptococcus pyogenes S2 by broth microdilution method
Outline: (§2)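 Broth microdilution MIC following the NCCL-recommended method. Panel of sensitive and resistant Gram-positive strains: S. pyogenes S2 (erythromycin-susceptible clinical isolate), S. aureus ATCC25923 and S. pneumoniae ATCC49619 (erythromycin-susceptible). Azithromycin and clarithromycin were run alongside as references.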

[3] = test system: Streptococcus pneumoniae; assay: Antibacterial activity against erythromycin-resistant Streptococcus pneumoniae A22072 expressing mefA gene by broth microdilution method; outline: as §1
[4] = test system: Staphylococcus aureus; assay: Antibacterial activity against clinically isolated penicillin-resistant Staphylococcus aureus by broth microdilution method
Outline: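 Clinical penicillin-resistant S. aureus isolate, not further characterized, tested in a Gram-positive panel. MIC was measured by broth microdilution following NCCL recommendations, with azithromycin and clarithromycin as references.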

[5] = test system: Streptococcus pneumoniae; assay: Antibacterial activity against erythromycin-resistant Streptococcus pneumoniae B1 expressing ermB gene by broth microdilution method; outline: as §1
[6] = test system: Streptococcus pneumoniae; assay: Antibacterial activity against erythromycin-susceptible Streptococcus pneumoniae ATCC 49619 by broth microdilution method; outline: as §2
[7] = test system: Streptococcus pneumoniae; assay: Antibacterial activity against erythromycin-resistant Streptococcus pneumoniae AB11 expressing ermB and mefA genes by broth microdilution method; outline: as §1
[8] = test system: Streptococcus pyogenes; assay: Antibacterial activity against clinically isolated erythromycin-resistant Streptococcus pyogenes R2 by broth microdilution method; outline: as §1
[9] = test system: Staphylococcus aureus; assay: Antibacterial activity against erythromycin-susceptible Staphylococcus aureus ATCC 25923 by broth microdilution method; outline: as §2

Structure (SMILES)	MIC [1] [µg/mL]	MIC [2] [µg/mL]	MIC [3] [µg/mL]	MIC [4] [µg/mL]	MIC [5] [µg/mL]	MIC [6] [µg/mL]	MIC [7] [µg/mL]	MIC [8] [µg/mL]	MIC [9] [µg/mL]
CC[C@@H]1OC(=O)[C@H](C)[C@@H](O[C@H]2C[C@@](C)(OC)[C@@H](OC(=O)NNC(=O)/C=C/c3ccccc3OC)[C@H](C)O2)[C@@H](C)[C@@H](O[C@@H]2O[C@H](C)C[C@H](N(C)C)[C@H]2O)[C@](C)(O)C[C@@H](C)CN(C)[C@H](C)[C@@H](OC(=O)NCc2ccccc2)[C@]1(C)O	2 (≈ 1.82 µM)	0.25 (≈ 0.227 µM)	0.5 (≈ 0.454 µM)	2 (≈ 1.82 µM)	16 (≈ 14.5 µM)	0.5 (≈ 0.454 µM)	8 (≈ 7.27 µM)	32 (≈ 29.1 µM)	0.5 (≈ 0.454 µM)
CC[C@H]1OC(=O)[C@@H](C)[C@H](O[C@@H]2C[C@](C)(OC)[C@H](OC(=O)NNC(=O)/C=C/c3ccc([N+](=O)[O-])cc3)[C@@H](C)O2)[C@H](C)[C@H](O[C@H]2O[C@@H](C)C[C@@H](N(C)C)[C@@H]2O)[C@@](C)(O)C[C@H](C)CN(C)[C@@H](C)[C@H](OC(=O)NCc2ccccc2)[C@@]1(C)O	2 (≈ 1.79 µM)	0.5 (≈ 0.448 µM)	0.12 (≈ 0.108 µM)	2 (≈ 1.79 µM)	4 (≈ 3.59 µM)	0.25 (≈ 0.224 µM)	2 (≈ 1.79 µM)	16 (≈ 14.3 µM)	0.5 (≈ 0.448 µM)
CC[C@H]1OC(=O)[C@@H](C)[C@H](O[C@@H]2C[C@](C)(OC)[C@H](OC(=O)NNC(=O)/C=C/c3ccc(Cl)cc3)[C@@H](C)O2)[C@H](C)[C@H](O[C@H]2O[C@@H](C)C[C@@H](N(C)C)[C@@H]2O)[C@@](C)(O)C[C@H](C)CN(C)[C@@H](C)[C@H](OC(=O)NCc2ccccc2)[C@@]1(C)O	4 (≈ 3.62 µM)	0.5 (≈ 0.453 µM)	0.25 (≈ 0.226 µM)	2 (≈ 1.81 µM)	4 (≈ 3.62 µM)	0.5 (≈ 0.453 µM)	2 (≈ 1.81 µM)	16 (≈ 14.5 µM)	1 (≈ 0.905 µM)
CC[C@@H]1OC(=O)[C@H](C)[C@@H](O[C@H]2C[C@@](C)(OC)[C@@H](OC(=O)NNC(=O)/C=C/c3ccccc3)[C@H](C)O2)[C@@H](C)[C@@H](O[C@@H]2O[C@H](C)C[C@H](N(C)C)[C@H]2O)[C@](C)(O)C[C@@H](C)CN(C)[C@H](C)[C@@H](OC(=O)NCc2ccc(OC)cc2)[C@]1(C)O	4 (≈ 3.64 µM)	0.25 (≈ 0.227 µM)	0.25 (≈ 0.227 µM)	4 (≈ 3.64 µM)	2 (≈ 1.82 µM)	0.25 (≈ 0.227 µM)	8 (≈ 7.27 µM)	32 (≈ 29.1 µM)	1 (≈ 0.909 µM)
CC[C@@H]1OC(=O)[C@H](C)[C@@H](O[C@H]2C[C@@](C)(OC)[C@@H](OC(=O)NNC(=O)/C=C/c3ccco3)[C@H](C)O2)[C@@H](C)[C@@H](O[C@@H]2O[C@H](C)C[C@H](N(C)C)[C@H]2O)[C@](C)(O)C[C@@H](C)CN(C)[C@H](C)[C@@H](OC(=O)NCc2ccc(OC)cc2)[C@]1(C)O	4 (≈ 3.67 µM)	0.25 (≈ 0.229 µM)	0.25 (≈ 0.229 µM)	2 (≈ 1.83 µM)	2 (≈ 1.83 µM)	0.5 (≈ 0.459 µM)	8 (≈ 7.34 µM)	64 (≈ 58.7 µM)	1 (≈ 0.917 µM)
CC[C@H]1OC(=O)[C@@H](C)[C@H](O[C@@H]2C[C@](C)(OC)[C@H](OC(=O)NNC(=O)/C=C/c3ccc(OC)c(OC)c3)[C@@H](C)O2)[C@H](C)[C@H](O[C@H]2O[C@@H](C)C[C@@H](N(C)C)[C@@H]2O)[C@@](C)(O)C[C@H](C)CN(C)[C@@H](C)[C@H](OC(=O)NCc2ccc(OC)cc2)[C@@]1(C)O	4 (≈ 3.45 µM)	0.5 (≈ 0.431 µM)	0.25 (≈ 0.215 µM)	4 (≈ 3.45 µM)	2 (≈ 1.72 µM)	0.5 (≈ 0.431 µM)	8 (≈ 6.89 µM)	64 (≈ 55.2 µM)	2 (≈ 1.72 µM)
CC[C@H]1OC(=O)[C@@H](C)[C@H](O[C@@H]2C[C@](C)(OC)[C@H](OC(=O)NNC(=O)/C=C/c3ccc(OC)c(OC)c3)[C@@H](C)O2)[C@H](C)[C@H](O[C@H]2O[C@@H](C)C[C@@H](N(C)C)[C@@H]2O)[C@@](C)(O)C[C@H](C)CN(C)[C@@H](C)[C@H](OC(=O)NCc2ccccc2)[C@@]1(C)O	4 (≈ 3.54 µM)	0.25 (≈ 0.221 µM)	2 (≈ 1.77 µM)	2 (≈ 1.77 µM)	64 (≈ 56.6 µM)	0.06 (≈ 0.0531 µM)	64 (≈ 56.6 µM)	64 (≈ 56.6 µM)	0.5 (≈ 0.442 µM)
